Results taken from PubChem BioAssay.
The source made the active and inactive calls.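 The calls were made as follows, unless noted: active = viability at or below 10% of carrier control in both of two separate runs; inconclusive = viability at or below 10% in only one of the two runs; inactive = the rest.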

How the values were obtained:
[1] = reducers of endogenous Her2 protein level, primary screen, SKBR3 breast tumor cells, AlphaScreen, ATP viability (AID 461;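 active = Her2 level under about 52% in both replicate screens, with viability over 70% of control, limit read from the data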;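 as to Her2 level: lower value means less Her2 protein in the cells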;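 as to viability: percent of carrier control wells set as 100% viability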); conditions: 18-24 h, measured here: SKBR3 viability, ATP luminescence, at 10 µM
[2] = target: Receptor tyrosine-protein kinase erbB-2 (Homo sapiens) (UniProt P04626); experiment: as above; conditions: 18-24 h, at 10 µM, stronger effect = lower value
Receptor tyrosine-protein kinase erbB-2 (Homo sapiens), sequence (P04626 whole entry, looked up): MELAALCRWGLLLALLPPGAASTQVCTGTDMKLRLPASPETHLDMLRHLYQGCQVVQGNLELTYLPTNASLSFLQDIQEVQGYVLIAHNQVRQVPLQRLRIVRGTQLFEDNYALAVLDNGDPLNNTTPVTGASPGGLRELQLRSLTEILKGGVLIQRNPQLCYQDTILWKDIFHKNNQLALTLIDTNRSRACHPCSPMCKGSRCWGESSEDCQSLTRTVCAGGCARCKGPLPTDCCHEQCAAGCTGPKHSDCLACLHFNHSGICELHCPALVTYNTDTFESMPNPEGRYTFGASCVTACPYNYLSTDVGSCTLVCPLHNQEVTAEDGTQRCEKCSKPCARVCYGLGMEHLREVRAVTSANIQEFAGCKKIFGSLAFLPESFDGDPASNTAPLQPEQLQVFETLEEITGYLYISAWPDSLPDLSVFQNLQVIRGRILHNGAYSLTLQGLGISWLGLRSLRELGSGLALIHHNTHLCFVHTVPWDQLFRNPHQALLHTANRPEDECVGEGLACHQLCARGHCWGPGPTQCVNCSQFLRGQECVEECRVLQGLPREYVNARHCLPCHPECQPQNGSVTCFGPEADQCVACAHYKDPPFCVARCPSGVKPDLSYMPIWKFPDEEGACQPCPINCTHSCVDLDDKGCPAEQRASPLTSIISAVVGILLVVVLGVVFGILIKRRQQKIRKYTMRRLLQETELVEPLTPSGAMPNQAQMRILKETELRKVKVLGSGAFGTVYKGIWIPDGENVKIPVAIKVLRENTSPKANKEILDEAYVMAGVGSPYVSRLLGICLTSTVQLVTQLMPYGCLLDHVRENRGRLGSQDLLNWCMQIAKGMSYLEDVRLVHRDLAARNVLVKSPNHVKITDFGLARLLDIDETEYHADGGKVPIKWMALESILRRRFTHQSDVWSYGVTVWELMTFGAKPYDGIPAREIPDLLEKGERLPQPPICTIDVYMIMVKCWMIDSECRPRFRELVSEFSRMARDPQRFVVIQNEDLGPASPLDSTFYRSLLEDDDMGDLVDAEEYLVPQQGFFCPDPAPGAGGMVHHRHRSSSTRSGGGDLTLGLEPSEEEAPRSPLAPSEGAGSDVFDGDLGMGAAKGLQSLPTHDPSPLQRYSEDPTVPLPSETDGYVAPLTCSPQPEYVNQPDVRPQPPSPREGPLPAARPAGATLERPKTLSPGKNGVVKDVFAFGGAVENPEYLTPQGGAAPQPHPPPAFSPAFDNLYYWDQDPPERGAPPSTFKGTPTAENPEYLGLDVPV

[3] = SK-BR-3 cell growth inhibitors, pilot screen, 24 h, human (AID 572); conditions: SK-BR-3 viability, CellTiter-Glo luminescence, at 10 µM, stronger effect = lower value;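 also: compound exposure lasted between 18 and 24 h rather than exactly 24 h; 100% = carrier-treated control wells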
[4] = HUVEC growth inhibition – cell-based, human, primary screen (AID 575;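 active = viability at or below 30% in both replicate assays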;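 also: 100% = median of untreated cell wells with 0.1% DMSO on each plate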); conditions: HUVEC proliferation, CellTiter-Glo luminescence, 72 h; at 10 µM; stronger effect = lower value
Procedure, shortened: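 Test system: primary human umbilical vein endothelial cells; medium: endothelial basal medium with 2% FBS plus growth supplements; dosing: 10 µM compound only; times: 72 h treatment at 37 °C; signal: CTG luminescence; read-out: % viability relative to median vehicle-well signal on each plate; control set: vehicle and MePR control wells; plate: 384-well, collagen-coated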

[5] = growth inhibitors of H69AR lung tumor, primary screen, human, duplicate replicates (AID 580;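 active = viability at or under a set limit in both replicates, limit being median viability minus 3 SD, cut at about 48% in these data, passing the limit was not always enough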;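 also: 100% = mean luminescence of untreated wells and 0% = no signal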); conditions: H69AR lung tumor cells viability, ATP luminescence, 72 h; at 10 µM; stronger effect = lower value
[6] = reversal of MRP1-mediated doxorubicin resistance, pilot screen, H69AR cells, doxorubicin co-treatment (AID 601;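 active = viability loss from added drug above about 55%, and viability with drug at most 40%, in both replicates, limit read from the data, passing the limit was not always enough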); conditions: CellTiter-Glo, 72 h, at 10 µM; for differential viability (reversal): stronger effect = higher value
[7] = 384-well plate pilot, post-Golgi transport modulator project, inhibition of yeast transport mutant growth (AID 636; in the data active = inhibition above about 31%); conditions: absorbance 615 nm, about 18 h, stronger effect = higher value
[8] = growth suppression of yeast trafficking mutant, preliminary HTS, modulators of trafficking downstream of Golgi apparatus project, 1536-format plate, OD 615 nm (AID 637; in the data active = inhibition above about 30%); conditions: yeast transport mutant growth, absorbance 615 nm, 18 h; stronger effect = higher value
[9] = H69AR cells + 2 uM doxorubicin, measured here: viability with 2 uM doxorubicin, stronger effect = lower value
[10] = H69AR cells, compound alone cytotoxicity

Compound | viability [1] [%] | Her2 level [2] | viability [3] | viability [4] | viability [5] | differential viability (reversal) ([6]; H69AR cells + 2 uM doxorubicin) | viability [6, 9] [%] | viability [6, 10] [%] | inhibition [7] | inhibition [8]
O=C(CN1C(=O)NC2(CCCCCC2)C1=O)N1CCC(Cc2ccccc2)CC1 | 87 | 94.5% (inactive) | 87% (inactive) | 77.2% (inactive) | 86.7% (inactive) | -4.21% (inactive) | 90.9 | 86.7 | -5.33% (inactive) | 2.46% (inactive)
O=C(O)C1C2C=CC(O2)C1C(=O)NCc1ccc(Cl)cc1 (stereo not given) | 107 | 94.5% (inactive) | 107% (inactive) | 105% (inactive) | 104% (inactive) | 7.33% (inactive) | 96.6 | 104 | -5.87% (inactive) | 2.58% (inactive)
O=S(=O)(c1ccc2ccccc2c1)N(CC(O)CN1CCOCC1)c1ccccc1 (stereo not given) | 87 | 75.5% (inactive) | 87% (inactive) | 83.9% (inactive) | 100% (inactive) | 19% (inactive) | 81 | 100 | -5.87% (inactive) | -1.13% (inactive)
Cc1ccc(-c2cc(C(=O)N3CCCC3)no2)cc1 | 93.5 | 106% (inactive) | 93.5% (inactive) | 96% (inactive) | 95.1% (inactive) | 2% (inactive) | 93.1 | 95.1 | -2.11% (inactive) | -5.16% (inactive)
COCCN1Cc2cccc(C(=O)Nc3cccnc3)c2C1=O | 106 | 81% (inactive) | 106% (inactive) | 102% (inactive) | 93.5% (inactive) | -4.91% (inactive) | 98.4 | 93.5 | -6.71% (inactive) | 1.9% (inactive)
CCSc1ncc(C#N)c(=O)[nH]1 | 117 | 119% (inactive) | 117% (inactive) | 96.5% (inactive) | 95% (inactive) | -2.66% (inactive) | 97.6 | 95 | -7.76% (inactive) | -3.28% (inactive)
Cc1ccc(N2CCN(C(=O)c3ccccc3Br)CC2)c(C)c1 | 110 | 72% (inactive) | 110% (inactive) | 93% (inactive) | 89.2% (inactive) | 10.5% (inactive) | 78.6 | 89.2 | -5.6% (inactive) | 0.16% (inactive)
CC1CCCC(C(=O)OCc2ccccc2)N1 (stereo not given) | 119 | 94% (inactive) | 119% (inactive) | 102% (inactive) | 97.2% (inactive) | 6.15% (inactive) | 91 | 97.2 | -2.63% (inactive) | -1.11% (inactive)
COc1ccc(C(CNC(=O)CN2C(=O)NC3(CC(C)CC(C)(C)C3)C2=O)N2CCOCC2)cc1 (stereo not given) | 94.5 | 108% (inactive) | 94.5% (inactive) | 90.4% (inactive) | 90.5% (inactive) | 1.81% (inactive) | 88.7 | 90.5 | -5.73% (inactive) | -2.62% (inactive)
O=C(Cc1ccccc1)N1CCCC(c2nc(-c3cccs3)no2)C1 (stereo not given) | 91.5 | 111% (inactive) | 91.5% (inactive) | 95.5% (inactive) | 102% (inactive) | 16.8% (inactive) | 85.7 | 102 | -5.27% (inactive) | -3.61% (inactive)
Cc1ccc(NC2c3ncccc3C(=O)N2C2CCCCC2)cc1C (stereo not given) | 98.5 | 94.5% (inactive) | 98.5% (inactive) | 91.7% (inactive) | 92.7% (inactive) | -4.25% (inactive) | 97 | 92.7 | -3.78% (inactive) | 11.5% (inactive)
O=C(Nc1ccon1)c1csc2c1CCCC2 | 92.5 | 85% (inactive) | 92.5% (inactive) | 83.2% (inactive) | 98.3% (inactive) | 10.9% (inactive) | 87.4 | 98.3 | -5.66% (inactive) | 2% (inactive)
Cc1c(NC(=O)CSc2nnc3sc4ccccc4n23)c(=O)n(-c2ccccc2)n1C | 94 | 92.5% (inactive) | 94% (inactive) | 106% (inactive) | 90.4% (inactive) | 0.76% (inactive) | 89.6 | 90.4 | 0.65% (inactive) | -2.79% (inactive)
CC(C(=O)N1CCc2ccccc21)N1CCc2ccccc2C1 (stereo not given) | 82 | 79% (inactive) | 82% (inactive) | 93.7% (inactive) | 91.6% (inactive) | -10.2% (inactive) | 102 | 91.6 | -0.53% (inactive) | -3.11% (inactive)
N#Cc1nc(-c2cccs2)oc1NCCc1ccccc1 | 93.5 | 86.5% (inactive) | 93.5% (inactive) | 84.3% (inactive) | 102% (inactive) | 18.3% (inactive) | 83.4 | 102 | -1.18% (inactive) | 1.29% (inactive)
Cc1cc2nc(C3CCN(CC4COc5ccccc5O4)CC3)[nH]c2cc1C (stereo not given) | 98.5 | 87.5% (inactive) | 98.5% (inactive) | 3.41% (active) | 77.8% (inactive) | 22.7% (inactive) | 55.2 | 77.8 | -3.03% (inactive) | 2.83% (inactive)
